Experimental data pooled from the literature.
Compare with care: the assays were run in different laboratories.
Target: BDNF/NT-3 growth factors receptor (NTRK2, Homo sapiens, UniProt Q16620)

The remaining binding of `C=CC(=O)N1CCC(C(=O)NCC(=O)N2CCN(c3nc(-c4cnc(N)nc4C(F)F)nc(N4CCOCC4)n3)CC2)CC1` is reported as 89% (binding; competition with immobilised ligand; 1 µM).
`COc1cnc(Nc2cccc(S(N)(=O)=O)c2)nc1N1CCN(c2ccccc2)C(=O)C1` gave a remaining binding of 100% (binding; competition with immobilised ligand; 1 µM).
`CCN1CCN(Cc2ccc(C(=O)Nc3ccc(C)c(Oc4ccc5c(c4)CC(=O)N5)c3)cc2C(F)(F)F)CC1` has a remaining binding of 81% (binding; competition with immobilised ligand; 1 µM).
The remaining binding of `O=C(NCCCN1CCOCC1)c1ccc(Nc2ncc(Cl)c(-c3ccc(Cl)s3)n2)cc1` is reported as 15% (binding; competition with immobilised ligand; 1 µM).
`CN([C@@H]1CCc2c(CC(=O)O)c3cc(S(C)(=O)=O)ccc3n2C1)S(=O)(=O)c1ccc(F)cc1` gave a remaining binding of 100% (cell-free assay; competition with immobilised ligand; 1 µM).
For `CN(C)c1ncc(F)c(-c2cnn3ncccc23)n1`, the remaining binding was 64% (binding; 1 µM).
`O=C(c1ccc(Nc2ncc(Cl)c(-c3cc4ccccc4s3)n2)cc1)N1CCC(N2CCCC2)CC1` has a remaining binding of 13% (binding; competition with immobilised ligand; 1 µM).
`C[C@@H]1CCN(c2nccc(-c3cnn4ncccc34)n2)C1` gave a remaining binding of 72% (binding; 1 µM).
The remaining binding of `O=C(c1ccc(Nc2ncc(Cl)c(-c3ccc(Cl)s3)n2)cc1)N1CCC(N2CCCC2)CC1` is reported as 5.3% (binding; competition with immobilised ligand; 1 µM).
For `CSc1cccnc1N1CCN(Cc2nc3ccccc3[nH]2)CC1`, the remaining binding was 100% (cell-free assay; competition with immobilised ligand; 1 µM).
For `COc1ncc2cc3ccccc3nc2c1C#N`, the remaining binding was 98% (cell-free assay; competition with immobilised ligand; 5 µM).
With `O=C(NCC1CCOCC1)c1n[nH]cc1NC(=O)c1c(F)cccc1F` the remaining binding was 100% (binding; competition with immobilised ligand; 1 µM).
`CC(C)CC(=O)N1CCc2nc(-c3ccc(Br)cc3)nc(N(C)Cc3ccccc3)c2C1` gave a remaining binding of 100% (cell-free assay; competition with immobilised ligand; 0.1 µM).
With `CN(c1nccc(-c2cnn3ncccc23)n1)C1CC1` the remaining binding was 100% (binding; 1 µM).
`C[C@@H](c1ccc(-n2cnc3c(N)ncnc32)cc1)N1CCc2nn(C)c(Cc3ccccc3)c2C1=O` gave a remaining binding of 24% (binding; competition with immobilised ligand; 0.1 µM).
The remaining binding of `COc1ccnn2ncc(-c3ccnc(N(C)C)n3)c12` is reported as 87% (binding; 1 µM).
`CCOCCn1cc(C(=O)Nc2ccc(-n3nc(-c4cccnc4)cc3C(F)(F)F)cn2)ccc1=O` has a remaining binding of 100% (cell-free assay; competition with immobilised ligand; 1 µM).
`N[C@H]1CCN(c2nccc(-c3cnn4ncccc34)n2)C1` has a remaining binding of 100% (binding; 1 µM).
For `O=C(NC[C@@H]1[C@H]2CN(C(=O)OCc3cc(C(F)(F)F)cc(C(F)(F)F)c3)C[C@@H]12)c1ccc2[nH]nnc2c1`, the remaining binding was 99% (cell-free assay; competition with immobilised ligand; 1 µM).
With `Cc1cnn2ncc(-c3ccnc(N(C)C)n3)c2c1` the remaining binding was 84% (binding; 1 µM).
`O=C(Nc1cnc(Oc2ccc(F)cc2)nc1)N1CCc2ncccc2[C@@H]1c1ccc(F)cc1` gave a remaining binding of 100% (cell-free assay; competition with immobilised ligand; 1 µM).
